# Tests used:
# Type in all cases: functional
# Malme-3M = test: Growth inhibition of human MALME-3M cells
# [1] = Growth inhibition of human SF539 cells
# SNB-75 = test: Growth inhibition of human SNB75 cells
# A549 = test: Growth inhibition of human A549/ATCC cells
# HCT-116 = test: Growth inhibition of human HCT116 cells
# K562 = test: Growth inhibition of human K562 cells
# NCI-H226 = test: Growth inhibition of human NCI-H226 cells
# NCI-H460 = test: Growth inhibition of human NCI-H460 cells
# MCF7 = test: Growth inhibition of human MCF7 cells
# SK-OV-3 = test: Growth inhibition of human SKOV3 cells
# HT-29 = test: Growth inhibition of human HT-29 cells
# SW-620 = test: Growth inhibition of human SW620 cells
# TK-10 = test: Growth inhibition of human TK10 cells
# SK-MEL-5 = test: Growth inhibition of human SK-MEL-5 cells
# MDA-MB-435 = test: Growth inhibition of human MDA-MB-435 cells
# [2] = Cytotoxicity against human melanoma cells assessed as cell growth at 10 uM relative to control; settings: read-out: Activity
# In short: (§1)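 Single-concentration screen against a panel of human cancer cell lines. Each value is the mean percent growth across the cell lines of that tumour subpanel.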
# [3] = Growth inhibition of human UO31 cells; settings: UO-31
# MDA-MB-231 = test: Growth inhibition of human MDA-MB-231 cells
# [4] = Growth inhibition of human HCC2998 cells; settings: HCC 2998
# [5] = Growth inhibition of human HCT15 cells
# [6] = Growth inhibition of human BT549 cells
# IGROV-1 = test: Growth inhibition of human IGROV1 cells
# NCI-H522 = test: Growth inhibition of human NCI-H522 cells
# [7] = Growth inhibition of human LOXIMVI cells; settings: LOX IMVI
# [8] = Growth inhibition of human OVCAR4 cells
# HL-60(TB) = test: Growth inhibition of human HL-60(TB) cells
# SK-MEL-28 = test: Growth inhibition of human SK-MEL-28 cells
# [9] = Cytotoxicity against human colon cancer cells assessed as cell growth at 10 uM relative to control; settings: Cancer cell lines, read-out: Activity; in short: as §1
# CAKI-1 = test: Growth inhibition of human CAKI-1 cells
# [10] = Cytotoxicity against human CNSC cells assessed as cell growth at 10 uM relative to control; settings: read-out: Activity; in short: as §1
# SNB-19 = test: Growth inhibition of human SNB19 cells
# SR = test: Growth inhibition of human SR cells
# NCI-H23 = test: Growth inhibition of human NCI-H23 cells
# ACHN = test: Growth inhibition of human ACHN cells
# T47D = test: Growth inhibition of human T47D cells
# [11] = Growth inhibition of human MOLT4 cells
# MDA-MB-468 = test: Growth inhibition of human MDA-MB-468 cells
# [12] = read-out: LC50 (the source's name)
compound,measurement,setting,value
CC(C)C[C@H](NC(=O)CCn1ccc2ncccc2c1=O)B(O)O,GI50,Malme-3M,5.12 µM
same,TGI,Malme-3M,62.2 µM
same,CC50,Malme-3M; [12],> 100 µM
same,GI50,[1]; SF-539,2.76 µM
same,TGI,[1]; SF-539,8.38 µM
same,CC50,"[1]; SF-539, read-out: LC50 (the source's name)",> 100 µM
same,GI50,SNB-75,13.3 µM
same,LC50,SNB-75,> 100 µM
same,TGI,SNB-75,44.9 µM
same,GI50,A549,38 µM
same,TGI,A549,> 100 µM
same,CC50,A549; [12],> 100 µM
same,GI50,HCT-116,3.3 µM
same,LC50,HCT-116,86.2 µM
same,TGI,HCT-116,16.5 µM
same,GI50,K562,17.2 µM
same,TGI,K562,> 100 µM
same,CC50,K562; [12],> 100 µM
same,GI50,NCI-H226,2.68 µM
same,TGI,NCI-H226,8.9 µM
same,CC50,NCI-H226; [12],48 µM
same,GI50,NCI-H460,36.2 µM
same,LC50,NCI-H460,> 100 µM
same,TGI,NCI-H460,> 100 µM
same,GI50,MCF7,3.61 µM
same,TGI,MCF7,> 100 µM
same,CC50,MCF7; [12],> 100 µM
same,GI50,SK-OV-3,> 100 µM
same,LC50,SK-OV-3,> 100 µM
same,TGI,SK-OV-3,> 100 µM
same,GI50,HT-29,6.77 µM
same,LC50,HT-29,> 100 µM
same,TGI,HT-29,> 100 µM
same,GI50,SW-620,4.62 µM
same,LC50,SW-620,> 100 µM
same,TGI,SW-620,> 100 µM
same,GI50,TK-10,5.16 µM
same,LC50,TK-10,> 100 µM
same,TGI,TK-10,47.7 µM
same,GI50,SK-MEL-5,4.03 µM
same,LC50 (concentration killing 50% of cells),SK-MEL-5,> 100 µM
same,TGI,SK-MEL-5,22.1 µM
same,GI50,MDA-MB-435,2.41 µM
same,TGI,MDA-MB-435,7.02 µM
same,CC50,MDA-MB-435; [12],67.8 µM
same,growth at 10 µM,[2],60.4%
same,GI50,[3],19.4 µM
same,LC50,[3],> 100 µM
same,TGI,[3],> 100 µM
same,GI50,MDA-MB-231,7.94 µM
same,TGI,MDA-MB-231,32.5 µM
same,CC50,MDA-MB-231; [12],> 100 µM
same,GI50,[4],13.6 µM
same,LC50,[4],90.2 µM
same,TGI,[4],35 µM
same,GI50,[5]; HCT-15,21.3 µM
same,TGI,[5]; HCT-15,> 100 µM
same,CC50,"[5]; HCT-15, read-out: LC50 (the source's name)",> 100 µM
same,GI50,[6]; BT-549,3.49 µM
same,TGI,[6]; BT-549,12.5 µM
same,CC50,"[6]; BT-549, read-out: LC50 (the source's name)",> 100 µM
same,GI50,IGROV-1,60.2 µM
same,LC50,IGROV-1,> 100 µM
same,TGI,IGROV-1,> 100 µM
same,GI50,NCI-H522,4.66 µM
same,LC50,NCI-H522,> 100 µM
same,TGI,NCI-H522,21.7 µM
same,GI50,[7],6.37 µM
same,TGI,[7],28.4 µM
same,CC50,[7]; [12],> 100 µM
same,GI50,[8]; OVCAR-4,28.4 µM
same,TGI,[8]; OVCAR-4,> 100 µM
same,CC50,"[8]; OVCAR-4, read-out: LC50 (the source's name)",> 100 µM
same,GI50,HL-60(TB),6.88 µM
same,TGI,HL-60(TB),> 100 µM
same,GI50,SK-MEL-28,7.17 µM
same,TGI,SK-MEL-28,> 100 µM
same,CC50,SK-MEL-28; [12],> 100 µM
same,growth at 10 µM,[9],78.1%
same,GI50,CAKI-1,19.4 µM
same,TGI,CAKI-1,> 100 µM
same,CC50,CAKI-1; [12],> 100 µM
same,growth at 10 µM,[10],82.9%
same,GI50,SNB-19,41.2 µM
same,TGI,SNB-19,> 100 µM
same,CC50,SNB-19; [12],> 100 µM
same,GI50,SR,3.18 µM
same,TGI,SR,> 100 µM
same,CC50,SR; [12],> 100 µM
same,GI50,NCI-H23,25.4 µM
same,TGI,NCI-H23,> 100 µM
same,CC50,NCI-H23; [12],> 100 µM
same,GI50,ACHN,9.15 µM
same,TGI,ACHN,> 100 µM
same,CC50,ACHN; [12],> 100 µM
same,GI50,T47D,4.67 µM
same,TGI,T47D,> 100 µM
same,CC50,T47D; [12],> 100 µM
same,GI50,[11]; MOLT-4,3.3 µM
same,TGI,[11]; MOLT-4,> 100 µM
same,CC50,"[11]; MOLT-4, read-out: LC50 (the source's name)",> 100 µM
same,GI50,MDA-MB-468,2.04 µM
same,TGI,MDA-MB-468,9.96 µM
same,CC50,MDA-MB-468; [12],> 100 µM

# Source: ChEMBL document CHEMBL3286129, “Optimization of peptidomimetic boronates bearing a P3 bicyclic scaffold as proteasome inhibitors” (Eur J Med Chem, 2014)
